In ChEMBL document CHEMBL1143323, “Oxidosqualene cyclase from Saccharomyces cerevisiae, Trypanosoma cruzi, Pneumocystis carinii and Arabidopsis thaliana expressed in yeast: a model for the development of novel antiparasitic agents” (Bioorg Med Chem Lett, 2009):

Assays:
Cycloartenol synthase = Cycloartenol synthase (Arabidopsis thaliana, UniProt P38605); assay: Inhibition of Arabidopsis thaliana cycloartenol synthase expressed in Saccharomyces cerevisiae SMY8
Outline: (§1)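 Cell-free homogenates of recombinant OSC-defective S. cerevisiae SMY8 strains, each expressing one OSC: lanosterol cyclase from S. cerevisiae, T. cruzi or P. carinii, or cycloartenol cyclase from A. thaliana. Cyclase activity was measured in homogenates with inhibitor present and IC50 derived. Values are means of two separate experiments, each with duplicate incubations; maximum deviation from the mean under 10%.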

Lanosterol synthase = biological target: T1, Lanosterol synthase (Homo sapiens, UniProt P48449); assay: Inhibition of human OSC expressed in Saccharomyces cerevisiae SMY8
T1 sequence (P48449 whole entry): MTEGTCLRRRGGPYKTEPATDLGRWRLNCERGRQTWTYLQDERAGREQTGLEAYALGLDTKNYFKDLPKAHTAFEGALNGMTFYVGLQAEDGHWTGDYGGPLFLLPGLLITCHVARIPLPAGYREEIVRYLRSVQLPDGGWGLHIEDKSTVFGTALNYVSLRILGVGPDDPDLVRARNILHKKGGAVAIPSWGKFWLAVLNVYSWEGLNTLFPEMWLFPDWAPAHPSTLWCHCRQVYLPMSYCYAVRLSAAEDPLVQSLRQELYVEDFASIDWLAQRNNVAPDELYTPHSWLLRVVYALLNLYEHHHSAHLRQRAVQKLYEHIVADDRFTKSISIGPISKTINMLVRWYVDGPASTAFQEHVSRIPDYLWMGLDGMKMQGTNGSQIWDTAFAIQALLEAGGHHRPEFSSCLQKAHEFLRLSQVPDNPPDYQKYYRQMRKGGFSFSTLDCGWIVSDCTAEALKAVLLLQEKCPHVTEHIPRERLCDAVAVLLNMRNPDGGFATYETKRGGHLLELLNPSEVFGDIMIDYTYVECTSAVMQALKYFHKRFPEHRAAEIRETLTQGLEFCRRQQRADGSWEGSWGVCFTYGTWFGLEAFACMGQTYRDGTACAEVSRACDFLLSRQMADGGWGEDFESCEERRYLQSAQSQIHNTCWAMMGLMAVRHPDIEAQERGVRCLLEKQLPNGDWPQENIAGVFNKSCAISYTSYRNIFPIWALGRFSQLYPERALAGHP

Lanosterol synthase ERG7 = biological target: T2, Lanosterol synthase ERG7 (Saccharomyces cerevisiae S288c, UniProt P38604); assay: Inhibition of yeast OSC expressed in Saccharomyces cerevisiae SMY8; outline: as §1
T2 sequence (P38604 whole entry): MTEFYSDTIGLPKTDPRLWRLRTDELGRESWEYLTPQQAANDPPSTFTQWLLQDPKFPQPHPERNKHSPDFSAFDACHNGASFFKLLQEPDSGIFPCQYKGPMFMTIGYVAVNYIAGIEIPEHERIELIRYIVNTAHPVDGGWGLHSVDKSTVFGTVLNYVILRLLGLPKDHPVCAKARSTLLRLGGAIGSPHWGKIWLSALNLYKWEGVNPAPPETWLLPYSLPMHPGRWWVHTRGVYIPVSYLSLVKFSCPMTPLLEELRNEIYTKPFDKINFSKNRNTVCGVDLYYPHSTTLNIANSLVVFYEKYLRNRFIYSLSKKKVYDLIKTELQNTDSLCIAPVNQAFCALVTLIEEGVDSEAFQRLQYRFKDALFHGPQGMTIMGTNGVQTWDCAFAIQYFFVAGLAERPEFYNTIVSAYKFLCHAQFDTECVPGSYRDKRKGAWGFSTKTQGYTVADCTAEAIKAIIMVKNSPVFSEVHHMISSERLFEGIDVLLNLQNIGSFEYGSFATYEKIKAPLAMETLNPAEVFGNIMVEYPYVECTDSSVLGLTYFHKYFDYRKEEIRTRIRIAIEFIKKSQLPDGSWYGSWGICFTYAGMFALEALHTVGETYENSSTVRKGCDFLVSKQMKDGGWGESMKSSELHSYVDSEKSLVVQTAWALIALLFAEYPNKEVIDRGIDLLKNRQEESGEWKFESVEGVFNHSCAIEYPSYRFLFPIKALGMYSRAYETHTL

[1] = Inhibition of Trypanosoma cruzi OSC expressed in Saccharomyces cerevisiae SMY8; outline: as §1
[2] = Inhibition of Pneumocystis carinii OSC expressed in Saccharomyces cerevisiae SMY8; outline: as §1
[3] = Selectivity ratio of IC50 for human OSC to IC50 for Pneumocystis carinii OSC

Cycloartenol synthase, sequence (P38605 whole entry): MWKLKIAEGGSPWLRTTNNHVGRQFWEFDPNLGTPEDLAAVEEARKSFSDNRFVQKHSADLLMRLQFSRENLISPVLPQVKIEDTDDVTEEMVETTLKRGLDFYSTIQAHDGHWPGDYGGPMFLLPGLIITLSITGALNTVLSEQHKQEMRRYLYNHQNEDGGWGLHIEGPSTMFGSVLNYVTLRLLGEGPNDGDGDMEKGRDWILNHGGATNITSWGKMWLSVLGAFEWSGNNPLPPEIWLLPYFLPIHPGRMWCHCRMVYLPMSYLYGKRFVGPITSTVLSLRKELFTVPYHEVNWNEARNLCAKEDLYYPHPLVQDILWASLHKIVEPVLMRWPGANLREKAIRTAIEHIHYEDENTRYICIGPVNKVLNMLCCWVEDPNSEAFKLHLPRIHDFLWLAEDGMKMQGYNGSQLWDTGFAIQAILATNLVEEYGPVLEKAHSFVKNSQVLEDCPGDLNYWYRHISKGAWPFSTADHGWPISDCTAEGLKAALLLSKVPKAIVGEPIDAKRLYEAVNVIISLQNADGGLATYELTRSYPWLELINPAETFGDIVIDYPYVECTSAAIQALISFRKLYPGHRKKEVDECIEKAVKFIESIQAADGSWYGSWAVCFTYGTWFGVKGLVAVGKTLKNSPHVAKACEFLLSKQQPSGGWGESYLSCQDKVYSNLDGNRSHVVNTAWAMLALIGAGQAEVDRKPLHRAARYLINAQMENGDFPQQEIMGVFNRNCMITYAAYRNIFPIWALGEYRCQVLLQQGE

SMILES	IC50 (Cycloartenol synthase)	IC50 (Lanosterol synthase)	IC50 (Lanosterol synthase ERG7)	IC50 [1]	IC50 [2]	Ratio IC50 [3]
O=C(c1ccc(Cl)cc1)N1CCC(=Cc2ccc(C3=NCCO3)cc2)CC1	2500 nM	1150 nM	670 nM	> 5000 nM	> 5000 nM	–
CC(=O)N(CCO)CCCCOc1ccc2c(-c3ccc(Br)cc3)nsc2c1	800 nM	> 1000 nM	100000 nM	5500 nM	–	–
C=CCN(C)CCCCCCOc1ccc(C(=O)c2ccc(Br)cc2)c(F)c1	1750 nM	–	210 nM	900 nM	340 nM	–
C=CCN(C)C/C=C/COc1ccc2c(-c3ccc(Br)cc3)coc2c1	3000 nM	90000 nM	210 nM	–	1200 nM	–
CCN(CCO)CCCCC[C@H]1CC[C@H](N(C)S(=O)(=O)c2ccc(C(F)(F)F)cc2)CC1	3000 nM	450 nM	270 nM	1600 nM	–	–
CN([C@H]1CC[C@H](CCCCCN(CCO)CCO)CC1)S(=O)(=O)c1ccc(C(F)(F)F)cc1	1500 nM	720 nM	1500 nM	2700 nM	400 nM	–
C=CCN(C)CCCCCCOc1ccc2c(-c3ccc(Br)cc3)nn(C)c2c1	2600 nM	2300 nM	290 nM	3000 nM	> 5000 nM	–
CN(C/C=C/COc1ccc(C(=O)c2ccc(Br)cc2)cc1)C1CC1	260 nM	270 nM	180 nM	1500 nM	200 nM	–
CCN(CCO)CCCCC[C@H]1CC[C@H](N(C)C(=O)Oc2ccc(Cl)cc2)CC1	700 nM	4120 nM	100 nM	2000 nM	2500 nM	–
CCN(CCO)CCCC#Cc1ccc2c(-c3ccc(Br)cc3)nsc2c1	1700 nM	230 nM	5000 nM	> 10000 nM	2250 nM	–
CCN(CC)C1(CCCC[C@H]2CC[C@H](N(C)S(=O)(=O)c3ccc(C(F)(F)F)cc3)CC2)CC1	320 nM	440 nM	500 nM	400 nM	1300 nM	–
CCN(CC)C(C)(C)CCCC[C@H]1CC[C@H](N(C)S(=O)(=O)c2ccc(C(F)(F)F)cc2)CC1	4100 nM	4930 nM	7000 nM	> 100000 nM	1000 nM	–
CCN(CC)CCCCC[C@H]1CC[C@H](N(C)S(=O)(=O)c2ccc(C(F)(F)F)cc2)CC1	1000 nM	2440 nM	3600 nM	2400 nM	600 nM	–
CCN(CCO)C(C)(C)C#Cc1ccc2c(-c3ccc(Br)cc3)nsc2c1	1250 nM	11500 nM	2200 nM	4200 nM	1000 nM	–
Brc1ccc(-c2nsc3cc(CCCCCN4CCOCC4)ccc23)cc1	650 nM	100 nM	400 nM	1100 nM	50 nM	–
Brc1ccc(-c2nsc3cc(OCCCCN4CCOCC4)ccc23)cc1	480 nM	120 nM	600 nM	1100 nM	70 nM	–
C=CCN(C)CCCCC[C@H]1CC[C@H](N(C)S(=O)(=O)c2ccc(C(F)(F)F)cc2)CC1	440 nM	100 nM	300 nM	300 nM	120 nM	–
CCN(CCO)CCCCOc1ccc2c(-c3ccc(Br)cc3)nsc2c1	2300 nM	520 nM	700 nM	6500 nM	50 nM	10
CCN(CC#Cc1ccc2c(-c3ccc(Br)cc3)nsc2c1)CCO	550 nM	4600 nM	300 nM	2300 nM	800 nM	–
C=CCN(C)CCCCC[C@H]1CC[C@H](N(C)C(=O)Oc2ccc(C(F)(F)F)cc2)CC1	1000 nM	140 nM	50 nM	70 nM	340 nM	–
CCN(CC)C(=O)CCCC[C@H]1CC[C@H](N(C)S(=O)(=O)c2ccc(C(F)(F)F)cc2)CC1	2000 nM	> 10000 nM	> 100000 nM	> 100000 nM	> 100000 nM	–
C=CCN(C)Cc1ccc(-c2ccc(C(=O)c3ccc(Br)cc3)cc2)cc1	250 nM	250 nM	320 nM	600 nM	50 nM	5
C=CCN(C)CCCCCCOc1ccc(-c2nsc3cc(Br)ccc23)cc1	10000 nM	20300 nM	280 nM	> 5000 nM	550 nM	40
C=CCN(C)CCCCCCOc1ccc2c(-c3ccc(Br)cc3)nsc2c1	950 nM	160 nM	70 nM	340 nM	230 nM	–
C=CCN(C)CCCCOc1ccc2c(-c3ccc(Br)cc3)nsc2c1	70 nM	260 nM	700 nM	250 nM	200 nM	–
